Bioassay records: PubChem, Broad Institute
XiGFP reactiv = X-chromosome reactivation activator. AID 743238. XiGFP mouse fibroblasts, % GFP-positive cells imaging, 3 d; cells co-treated with 5-aza-dC sensitizer; scaled so ellipticine positive control = 100%. activation, % at 7.58 µM. actives 0.055% (n = 360,000);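 active means mean normalized replicate activation at least 10% and every replicate at or above 10%; inconclusive means only one of the two criteria met; inactive means mean below 10% and not all replicates reach 10%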;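 further: 0% = median of on-plate neutral control wells and 100% = ellipticine 6 µM median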
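Material: XiGFP fibroblasts, SV40-immortalized. Buffer or medium: DMEM plus 5-aza-dC sensitizer. Compound: single concentration per compound, delivered by pin transfer. Times: 3 days compound exposure. Controls: ellipticine 6 µM.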
Vif imaging = inhibitors of HIV Vif; HEK293T cells, Vif self-association by quenched fluorescence, imaging, 24 h; inhibition, % at 7.49 µM; actives 0.35% (n = 340,000); AID 602346; in the data active means inhibition above about 50%, passing the limit was not always enough; inconclusive means no clear call, values can overlap the other calls; inactive means below about 31%
esBAF inh = inhibitors of esBAF chromatin remodeling in mouse ES cells. Bmi1-luciferase knock-in reporter, 24 h; 100% = twice the neutral-well signal. reporter increase, % at 12.5 µM. actives 2% (n = 350,000); in the data active means activation above about 40%; inconclusive means no clear call, values can overlap the other calls;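 further: 0% = median of the plate's neutral control wells and 100% = double that signal; a rise in the Bmi1 reporter signal indicates esBAF inhibition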
MITF act = MITF TRPM1 promoter activation in melanoma cells. activation, % at 12.5 µM. actives 0.75% (n = 300,000). AID 588334. SK-MEL-5 TRPM1-promoter luciferase, 24 h; % of positive control, neutral wells = 0;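 active means mean activation of at least 80% with every replicate also reaching 80%; inconclusive means mean reaches 80% but some replicate falls short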;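 further: 0% = neutral control wells and 100% = parthenolide positive control wells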
Wnt bcat act = activates Wnt/beta-catenin signaling in a reporter cell assay; activator, plate reader; activation, % at 9.35 µM; actives 1.2% (n = 300,000); AID 743398; in the data active means activation above about 30%, passing the limit was not always enough; inconclusive means no clear call, values can overlap the other calls;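 further: 0% = neutral control wells and 100% = positive control wells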
* marks the source's active call; other numbers are inactive results; ? = inconclusive; . = no result shown. Rows were chosen to be rich in hits. Some 2.6% of all compounds tested hit in one or more screens of this group.

SMILES | XiGFP reactiv | Vif imaging | esBAF inh | MITF act | Wnt bcat act
Cn1cccc1C(=O)OCC(=O)c1cc2ccccc2o1 | . | 18 | 14 | 34 | 34*
O=C(NNC(=O)c1cccc(-n2cccc2)c1)c1ccccc1 | 0 | 7 | ? | 45 | 0
O=C(Nc1ccc(NC(=O)c2cc3ccccc3o2)cc1)c1ccco1 | . | -1 | 0 | 6 | 0
C=C(C)CNC(=O)c1ccc2nc(Cc3ccc(OC)cc3)oc2c1 | 0 | 19 | 66* | . | 17
COc1ccc(S(=O)(=O)Nc2ccc3c(c2)CC(=O)N([C@@H](C)CO)C[C@H](C)[C@@H](CN(C)Cc2ccncc2)O3)cc1 | -1 | . | -2 | . | .
C[C@@H]1CN([C@H](C)CO)C(=O)c2cc(C#CC3CC3)cnc2O[C@H]1CN(C)Cc1ccccn1 | 0 | . | 2 | . | .
COC(=O)c1ccc(NC(=O)COC(=O)C2CCC2)cc1 | 0 | . | 1 | 7 | 0
Cc1c(C(=O)NCc2cccnc2)sc2nc(-c3ccccc3)cn12 | 0 | . | 66* | . | 7
CCC(=O)N(C)C[C@H]1Oc2cc(-c3cccc(OC)c3)ccc2S(=O)(=O)N([C@@H](C)CO)C[C@@H]1C | 0 | . | 8 | . | .
C=CCn1c(=O)c(C(=O)Nc2ccccc2S(N)(=O)=O)c(O)c2ccccc21 | 0 | -5 | 65* | 72 | 7
O=C(Nc1nc2cc3c(cc2s1)OCCO3)C1CCCCC1 | 0 | -8 | -15 | 91* | 54*
Cc1nc(Nc2nc3ccccc3o2)nc(C)c1C | 0 | 4 | . | 5 | -2
Cc1nc(NC(=O)/C=C/c2ccccc2)n[nH]1 | 0 | 26 | 40 | -58 | 39*
Cn1c(/C(C#N)=C(\O)c2cc(Cl)sc2Cl)nc2ccccc21 | 0 | -21 | 10 | -17 | -1
Cc1ccc(S(=O)(=O)Nc2ccc3c(c2)C(=O)N([C@@H](C)CO)C[C@@H](C)[C@@H](CN(C)C)OCCCC[C@H](C)O3)cc1 | 0 | . | 0 | . | .
Cn1c2ccccc2c(=O)c2cc(NCCCN3CCOCC3)ccc21 | 0 | 1 | 33 | 55 | 25
O=C(COC(=O)C1=COCCO1)Nc1cc(Cl)c(Cl)cc1Cl | 0 | 0 | -4 | 7 | 45*
CO[C@@H]1CN(C)C(=O)c2ccc(NC(=O)C3CC3)cc2OC[C@@H](C)N(C)C[C@@H]1C | 0 | . | 0 | . | .
Nc1nc(SCc2ccccc2)ns1 | . | . | 50* | 35 | .
O=Cc1ccc(OCc2ccccn2)cc1 | . | 14 | 12 | 74 | 12
COc1ccc(C(=O)C(=NN)c2ccccc2)cc1 | 0 | . | 45* | . | -2
CNc1nc(-c2ccc([N+](=O)[O-])cc2)cs1 | . | -8 | 45* | 90* | 19
COC(=O)c1ccc(CN2C(=O)NC(Cc3c[nH]c4ccccc34)C2=O)cc1 (stereo not drawn) | 0 | -6 | 46* | 55 | 4
O=C(Nc1ccc(F)c(Cl)c1)c1nsc(Cl)c1Cl | 0 | 3 | 60* | 67 | -3
Cc1ccc(S(=O)(=O)N2CC[C@H]3[C@H](CO)Nc4ccc(C#Cc5ccc(F)cc5)cc4[C@H]32)cc1 | 0 | . | 2 | . | .
SMILES | XiGFP reactiv | Vif imaging | esBAF inh | MITF act | Wnt bcat act
O=C(O)c1ccccc1NS(=O)(=O)c1ccc(NN=Cc2ccc(F)cc2)c([N+](=O)[O-])c1 | . | 3 | . | 5 | .
COc1cccc(NC(=O)COc2ccccc2)c1 | 0 | 0 | 6 | 71 | 12
COc1cccc(C2Nc3ccccc3C(=O)N2c2ccc(F)cc2)c1O (stereo not drawn) | 0 | . | ? | 101* | 19
Cc1sc(NC(=O)c2ccco2)nc1-c1ccccc1 | . | 4 | . | 96* | .
C=C1CC(COc2cc(=O)oc3ccccc23)(c2ccccc2)OC1=O (stereo not drawn) | 0 | 56* | . | -94 | -11
CC(C)n1cc(/C=N/Nc2ccc(Cl)c(C(=O)O)c2)c2ccccc21 | . | 6 | 28 | . | .
C[C@@H]1CN([C@@H](C)CO)C(=O)Cc2cc(NC(=O)Nc3ccc4c(c3)OCO4)ccc2O[C@H]1CN(C)Cc1ccc(C(F)(F)F)cc1 | 0 | . | 1 | . | .
COc1ccccc1C(=O)Nc1cc2cc(Br)ccc2oc1=O | . | 17 | 27* | -2 | -16
Cc1cc(N)ccc1-c1cc2ccccc2oc1=O | 0 | 52* | 23 | 23 | 2
COc1ccc(COc2cccc(C=O)c2)cc1 | 0 | -2 | 22 | 7 | 20
COc1ccc(-c2csc(-c3cccnc3)n2)cc1C | 0 | 115* | 51* | 76 | 10
CN1CCCC1CCNc1ccc2oc3ccccc3c(=O)c2c1 (stereo not drawn) | 0 | . | . | . | 3
Cc1cccc(OCC(=O)Nc2cccc(O)c2)c1 | . | 18 | 23 | . | 34*
CCCNC(=O)N1CC2(CN(Cc3cccc(OC)c3)C2)c2c([nH]c3cc(OC)ccc23)[C@H]1CO | 0 | . | . | . | .
c1ccc(Nc2nc(-c3ccccn3)cs2)cc1 | . | 3 | 25 | 6 | 40*
O=C(Nc1ccccc1Cl)c1ccc(-c2ccccn2)s1 | 0 | -11 | 82* | ? | 30
COCC(=O)Nc1nnc(-c2cccs2)s1 | . | 4 | -9 | 17 | 7
O=C1Nc2ccccc2S/C1=C/c1cccs1 | 0 | 0 | . | . | 34*
Cc1ccsc1/C=N/NC(=O)Nc1ccccc1 | 0 | -2 | . | 107* | 16
C[C@@H]1CCCCO[C@@H](CN(C)S(=O)(=O)c2cn(C)cn2)[C@@H](C)CN([C@@H](C)CO)C(=O)c2cc(NC(=O)Nc3ccc4c(c3)OCO4)ccc2O1 | 0 | . | 58* | . | .
CC(=O)N1[C@@H]2CN(C(=O)NC(C)C)C[C@H]1C2c1ccc(Br)cc1 (stereo partly drawn) | 0 | . | . | . | .
C[C@H]1CN([C@@H](C)CO)C(=O)Cc2cc(NC(=O)C3CC3)ccc2O[C@H]1CN(C)CC1CCCCC1 | -1 | . | -1 | . | .
c1ccc(N2CCN(c3cnc4ccccc4n3)CC2)cc1 | . | -10 | -2 | 55 | .
O=C(CN1C(=O)S/C(=C\C=C\c2ccccc2)C1=O)Nc1cccc(O)c1 | 0 | -1 | 65* | 52 | 24
COc1ccc(C(=O)/C=C/c2ccc(OC)cc2OC)c(O)c1 | . | -4 | 88* | 93* | 1
SMILES | XiGFP reactiv | Vif imaging | esBAF inh | MITF act | Wnt bcat act
CCc1cc(C(=O)c2ccc(OC)cc2)c(N)s1 | 0 | . | -2 | . | 39*
O=c1c2ccccc2oc2cc(NCCCN3CCOCC3)ccc12 | 0 | 1 | 43* | 106* | 44*
COc1cc(SC)ccc1C(=O)Nc1nc(C)cc(C)n1 | 0 | 19 | 7 | . | 3
CCCCCCC#Cc1ccc2c(c1)COc1c3ccccc3nn1-2 | 0 | -2 | 40 | 84* | 19
CC(C)(C)c1ccc(NC(=S)NCc2cccs2)cc1 | . | -4 | 44* | 36 | .
Nc1c2c(nc3sc4c(c13)CCCC4)-c1ccccc1CC2 | 0 | 1 | -14 | . | 42*
O=C1CCN(Cc2ccc(O)cc2)CCN1[C@H](CO)Cc1ccccc1 | 0 | 54* | 2 | 6 | -1
O=C(CC1CCCC1)Nc1ccc2c(c1)CCC2 | . | 6 | 84* | 43 | 4
